For one experiment, the target named is Cannabinoid receptor 1 (Homo sapiens, UniProt P21554). The experiment in a line: Evaluated for its binding affinity towards Cannabinoid receptor 1 (CB1).
For experiment [1], the species on record is Mus musculus. Put plainly: Tested for the concentration for antinociception as measured by the tail-flick response (TF). Type of experiment: functional.
For experiment [2], the species on record is Mus musculus. The experiment in a line: Tested for the concentration for the inhibition of spontaneous activity (SA). Type of experiment: functional.
The species named for experiment [3] is Mus musculus. The experiment in a line: Tested for the concentration that shows hypothermia as changes in rectal temperature (RT). Type of experiment: functional.
The subject of experiment [4] is Mus musculus. The experiment in a line: The compound was tested for the concentration for antinociception as measured by the tail-flick response (TF) at a dose of 30 mg/kg. Type of experiment: functional. Summed up: (§1)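 Mice, single intravenous tail-vein dose in ethanol:emulphor:saline 1:1:18 at 0.1 mL/10 g. Several measures were taken in the same mouse. SA is % of control activity, and TF is %MPE with a 10-s maximum latency. Effect is expressed as percent of the Δ9-THC maximum (90% for SA, 100% for TF).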

The test system of experiment [5] is Mus musculus. The experiment in a line: The compound was tested for the concentration for the inhibition of spontaneous activity (SA) at a dose of 30 mg/kg. Format: functional. The gist of the method:
as §1

Experiment [6] has as its system Mus musculus. The experiment in a line: The compound was tested for the concentration that shows hypothermia as changes in rectal temperature (RT) at a dose of 30 mg/kg. Format: functional. Summed up: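 Mice, single intravenous tail-vein dose in ethanol:emulphor:saline 1:1:18 at 0.1 mL/10 g. Rectal temperature change (Δ°C) was measured in the same mouse as the other behavioural measures.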

The subject of experiment [7] is Mus musculus. The experiment in a line: The compound was tested for the concentration for the inhibition of spontaneous activity (SA) at a dose of 100 mg/kg. Type of experiment: functional. Summed up:
as §1

The species entered for experiment [8] is Mus musculus. Put plainly: Tested for the concentration that shows ring immobility (RI). Format: functional.
Experiment [9] concerns Mus musculus. The experiment in a line: The compound was tested for the concentration for antinociception as measured by the tail-flick response (TF) at a dose of 60 mg/kg. Type of experiment: functional. The gist of the method:
as §1

Sequence of Cannabinoid receptor 1 (P21554 whole entry): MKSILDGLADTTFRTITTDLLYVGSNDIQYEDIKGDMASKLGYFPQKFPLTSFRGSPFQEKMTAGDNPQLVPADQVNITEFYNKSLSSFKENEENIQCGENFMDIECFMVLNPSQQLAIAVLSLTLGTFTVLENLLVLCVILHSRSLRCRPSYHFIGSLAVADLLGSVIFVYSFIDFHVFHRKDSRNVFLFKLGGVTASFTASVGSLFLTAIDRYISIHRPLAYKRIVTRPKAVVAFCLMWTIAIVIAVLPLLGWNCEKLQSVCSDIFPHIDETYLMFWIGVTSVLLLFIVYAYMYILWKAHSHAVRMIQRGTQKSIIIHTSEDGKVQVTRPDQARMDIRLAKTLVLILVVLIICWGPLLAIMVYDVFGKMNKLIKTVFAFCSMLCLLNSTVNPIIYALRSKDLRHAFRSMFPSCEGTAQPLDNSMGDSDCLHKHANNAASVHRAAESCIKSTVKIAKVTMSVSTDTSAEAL

A word on the Ki: it is a measure of affinity in units of concentration, obtained from inhibition or displacement. For orientation: ED50 means the dose at which the effect has come halfway, by size or by number of responders. A high value points to a need for a large dose. For `CC1=CC[C@@H]2[C@@H](C1)c1c(O)cc(C(C)(C)CCCCOc3ccc(C#N)cc3)cc1OC2(C)C`, the affinity on Cannabinoid receptor 1 corresponds to a Ki of 3 nM. In addition, the ED50 in the experiment listed under Mus musculus [1] is 1.15 mg/kg; in the experiment listed under Mus musculus [2], 0.1 mg/kg; in the experiment filed under Mus musculus [3], 4.24 mg/kg.
What is called inhibition in vivo is the drop in the measured response relative to a control, in per cent. Take `CC1=CC[C@@H]2[C@@H](C1)c1c(O)cc(C(C)(C)CCCCC(=O)Nc3ccc(Cl)cc3)cc1OC2(C)C`: on Cannabinoid receptor 1, the affinity corresponds to a Ki of 187 nM. Besides, the results for the inhibition in vivo at 30 mg/kg in the experiment on Mus musculus [4], with Mus musculus [5] and in the experiment with Mus musculus [6] were 15%, 39% and -1.6%, respectively.
In turn, `CC1=CC[C@@H]2[C@@H](C1)c1c(O)cc(C(C)(C)CCCCC(=O)NN3CCCCC3)cc1OC2(C)C` gave a Ki at Cannabinoid receptor 1 of 1.2 nM. In addition, the figures for the ED50 in the experiment listed under Mus musculus [1], in the experiment filed under Mus musculus [2] and in the experiment filed under Mus musculus [3] were 0.16 mg/kg, 0.04 mg/kg and 0.17 mg/kg, respectively.
The corresponding values for `CC1=CC[C@@H]2[C@@H](C1)c1c(O)cc(C(C)(C)CCCCCC#N)cc1OC2(C)C` are 0.6 nM, 0.01 mg/kg, 0.006 mg/kg and 0.005 mg/kg.
Take `CC1=CC[C@@H]2[C@@H](C1)c1c(O)cc(C(C)(C)CCCCC(=O)Nc3ccc(S(N)(=O)=O)cc3)cc1OC2(C)C`: the affinity on Cannabinoid receptor 1, expressed as Ki, was 19 nM. Also, the ED50 in the experiment listed under Mus musculus [1] was determined as 3.2 mg/kg; in the experiment listed under Mus musculus [2], 2.03 mg/kg; in the experiment listed under Mus musculus [3] it was 1.7 mg/kg.
With `CC1=CC[C@@H]2[C@@H](C1)c1c(O)cc(C(C)(C)CCCCC(=O)Nc3ccc(Cl)cc3Cl)cc1OC2(C)C`, the affinity at Cannabinoid receptor 1, expressed as Ki, was 18 nM. The inhibition in vivo at 30 mg/kg in the experiment on Mus musculus [5] stood at 27%. Further, the median effective dose (ED50) came out at 14 mg/kg in the experiment listed under Mus musculus [1] and 3.7 mg/kg in the experiment listed under Mus musculus [3].
`CC1=CC[C@@H]2[C@@H](C1)c1c(O)cc(C(C)(C)CCCCC(=O)NCCc3ccc(S(N)(=O)=O)cc3)cc1OC2(C)C` gave a Ki on Cannabinoid receptor 1 of 29 nM. The inhibition in vivo at 100 mg/kg in the experiment on Mus musculus [7] is 60%. Moreover, the 50% effective dose (ED50) in the experiment filed under Mus musculus [1], in the experiment listed under Mus musculus [3] and in the experiment filed under Mus musculus [8] was over 100 mg/kg in each case.
On Cannabinoid receptor 1, `CC1=CC[C@@H]2[C@@H](C1)c1c(O)cc(C(C)(C)CCCCC(=O)NCc3ccc(S(N)(=O)=O)cc3)cc1OC2(C)C` came in with an inhibition constant Ki of 60 nM. The inhibition in vivo at 60 mg/kg with Mus musculus [9] worked out at 60%. In addition, the ED50 in the experiment listed under Mus musculus [2] was 31 mg/kg; in the experiment filed under Mus musculus [3], 37 mg/kg.
Turning to `CC1=CC[C@@H]2[C@@H](C1)c1c(O)cc(C(C)(C)CCCCC#N)cc1OC2(C)C`, at Cannabinoid receptor 1, the Ki came to 0.36 nM. Also, the 50% effective dose (ED50) in the experiment listed under Mus musculus [1] worked out at 0.0047 mg/kg; in the experiment filed under Mus musculus [2], 0.007 mg/kg; in the experiment filed under Mus musculus [3], 0.19 mg/kg; in the experiment filed under Mus musculus [8], 0.095 mg/kg.
For `CC1=CC[C@@H]2[C@@H](C1)c1c(O)cc(C(C)(C)CCCC(O)C#N)cc1OC2(C)C` (stereo not given in full), in that order: 13 nM, 0.11 mg/kg, 0.52 mg/kg, 1.5 mg/kg and 1.07 mg/kg.
As to `CC1=CC[C@@H]2[C@@H](C1)c1c(O)cc(C(C)(C)CCCCC(C#N)c3ccccc3)cc1OC2(C)C` (stereo not given in full), affinity at Cannabinoid receptor 1 was put at a Ki of 9.2 nM. Further, the ED50 in the experiment listed under Mus musculus [1] came to 1.4 mg/kg; in the experiment listed under Mus musculus [2], 6.51 mg/kg; in the experiment listed under Mus musculus [3] it was 4.2 mg/kg; in the experiment filed under Mus musculus [8] it was 5.05 mg/kg.
As for `CC1=CC[C@@H]2[C@@H](C1)c1c(O)cc(C(C)(C)CCCCC(=O)N(C)C)cc1OC2(C)C`, the Ki at Cannabinoid receptor 1 worked out at 0.86 nM. The values for the 50% effective dose (ED50) in the experiment listed under Mus musculus [1], in the experiment listed under Mus musculus [2] and in the experiment filed under Mus musculus [3] were 0.031 mg/kg, 0.0015 mg/kg and 0.12 mg/kg, respectively.
In turn, `CCN(CC)C(=O)CCCCC(C)(C)c1cc(O)c2c(c1)OC(C)(C)[C@@H]1CC=C(C)C[C@@H]21` came in with a Ki on Cannabinoid receptor 1 of 13 nM. Moreover, the 50% effective dose (ED50) in the experiment filed under Mus musculus [1] came out at 0.1 mg/kg; in the experiment listed under Mus musculus [2] it was 0.09 mg/kg; in the experiment listed under Mus musculus [3], 0.4 mg/kg.
Turning to `CCCCCCC(C)(C)c1cc(O)c2c(c1)OC(C)(C)[C@@H]1CC=C(C)C[C@@H]21`, affinity at Cannabinoid receptor 1 was put at a Ki of 0.77 nM. In addition, the 50% effective dose (ED50) is 0.04 mg/kg in the experiment filed under Mus musculus [1], 0.07 mg/kg in the experiment listed under Mus musculus [2], 0.04 mg/kg in the experiment listed under Mus musculus [3] and 0.05 mg/kg in the experiment filed under Mus musculus [8].
In the case of `CCCCCc1cc(O)c2c(c1)OC(C)(C)[C@@H]1CCC(C)=C[C@@H]21` [DRONABINOL], the 50% effective dose (ED50) in the experiment listed under Mus musculus [1] was 1.4 mg/kg; in the experiment filed under Mus musculus [2] it was 1 mg/kg; in the experiment listed under Mus musculus [3], 1.4 mg/kg; in the experiment listed under Mus musculus [8], 1.5 mg/kg.
